Assay results published in ChEMBL document CHEMBL5674889, “Enhanced JunD/RSK3 signalling due to loss of BRD4/FOXD3/miR-548d-3p axis determines BET inhibition resistance” (2020).
Activity calls are given as the source filed them. The rule behind the calls is not given here.

Assays:
BT-549 [1] = assay: Antiproliferative activity in human JunD-overexpressing BT-549 cells assessed as cell growth in the presence of osimertinib at 1 uM by CCK-8 assay; format: functional, cell-based
MDA-MB-231 [2] = assay: Induction of apoptosis in human MDA-MB-231 cells expressing vector control assessed as early apoptotic cells at 1 uM by Annexin V-FITC flow cytometric analysis (reference value: 4.02%); format: functional
Method in brief: (§1)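 Stable clones (vector, RSK3-overexpressing or RPS6KA2-knockdown) treated ± JQ1 1 μM. Cells washed twice in PBS, resuspended at 1 × 10^6 cells/ml in binding buffer, stained with Annexin V-FITC and propidium iodide for 10 min at room temperature in the dark, then read by flow cytometry. Three independent experiments; one-way ANOVA.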

BT-549 [3] = assay: Antiproliferative activity in human JUND-knockdown BT-549 cells assessed as stronger tumor sphere formation at 1 uM by tumor sphere assay; format: functional, cell-based
BT-549 [4] = assay: Induction of apoptosis in human RPS6KA2-knockdown BT-549 cells at 1 uM by FACS assay; format: functional, cell-based; method in brief: as §1
HEK-293T = assay: Effect on human HEK293T cells transfected with BRD4 assessed as decrease in luciferase activity at 1 uM for 6 hrs by Luciferase reporter assay; format: functional, cell-based
BT-549 [5] = assay: Antiproliferative activity in human RPS6KA2-knockdown BT-549 cells assessed as cell viability at 1 uM for 48 hrs by CellTiter-Glo luminescent cell viability assay; format: functional, cell-based
Method in brief: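 CellTiter-Glo viability: stable overexpressing or shRNA clones (puromycin 1.0 μg/ml selection) seeded 3000 cells/well, adhered overnight, then exposed to 1 μM for 48 h. Luminescence is background-subtracted and normalised to DMSO-treated control. Triplicates, mean ± SD, one-way ANOVA. MDA-MB-231 cells are kept in DMEM and BT549 in RPMI-1640, each with 10% FBS.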

MDA-MB-231 [6] = assay: Antiproliferative activity in human FOXD3-knockdown MDA-MB-231 cells co-silenced with shRNA of JUND assessed as cell growth at 1 uM by CCK-8 assay; format: functional, cell-based
MDA-MB-231 [7] = assay: Effect on human RPS6KA2 knockdown MDA-MB-231 cells assessed as RSK3 protein expression at 1 uM for 24 hrs by Western blot analysis; format: functional, cell-based
MDA-MB-231 [8] = assay: Effect on induction of RPS6KA2 transcription in human MDA-MB-231 cells assessed as JunD protein expression at 1 uM for 24 hrs by Western blot analysis; format: functional, cell-based
BT-549 [9] = assay: Antiproliferative activity in human BT-549 cells assessed as inhibition of cell growth at 1 uM by CCK-8 assay; format: functional, cell-based
MDA-MB-231 [10] = assay: Induction of apoptosis in human MDA-MB-231 cells over expressing RSK3 assessed as necrotic cells at 1 uM by Annexin V-FITC flow cytometric analysis (reference value: 3.51%); format: functional; method in brief: as §1
MDA-MB-231 [11] = assay: Inhibition of FOXD3/-BRD4 protein-protein interaction in human MDA-MB-231 cells at 1 uM by Co-immunoprecipitation analysis; format: cell-based
Method in brief: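 Endogenous FOXD3 or BRD4 pulled down from MDA-MB-231 lysates with specific antibodies; partner detected by western blot.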

MDA-MB-231 [12] = assay: Induction of apoptosis in human MDA-MB-231 cells over expressing RSK3 assessed as late apoptotic cells at 1 uM by Annexin V-FITC flow cytometric analysis (reference value: 1.45%); format: functional; method in brief: as §1
BT-549 [13] = assay: Antiproliferative activity in human JUND-overexpressing BT-549 cells assessed as tumor sphere formation at 1 uM by Tumor sphere assay; format: functional, cell-based
BT-549 [14] = assay: Antiproliferative activity in human JUND-overexpressing BT-549 cells assessed as cell viability at 1 uM by CellTiter-Glo luminescent cell viability assay; format: functional, cell-based
Method in brief: (§2)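 Stable JUND-knockdown (shRNA, puromycin 1.0 μg/ml selection) or JUND-overexpressing clones and vector controls, seeded 3000 cells/well and adhered overnight, then given DMSO or JQ1 (1 μM) for 48 h. Read-out CellTiter-Glo luminescence normalized to DMSO control; triplicates, mean ± SD, one-way ANOVA.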

BT-549 [15] = assay: Effect on JUND dependent RPS6KA2 transcription in human JUND-knockdown BT-549 cells assessed reduction in transcription level at 1 uM by ChIP-RT-PCR analysis; format: functional, cell-based
Method in brief: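 ChIP-qPCR used ~1 × 10^6 cross-linked JUND-knockdown or control cells treated with DMSO or 1 μM for 6 h. Immunoprecipitated DNA was quantified by real-time PCR with primers specific to the RPS6KA2 enhancer. Non-specific primers downstream of the gene 3′ end served as control.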

MDA-MB-231 [16] = assay: Effect on JUND dependent RPS6KA2 transcription in human JUND-knockdown MDA-MB-231 cells assessed reduction in transcription level at 1 uM by EMSA analysis; format: functional, cell-based
BT-549 [17] = assay: Effect on human BT-549 cells assessed as RPS6KA2 mRNA expression in the presence of miR-548d-3p at 1 uM by RT-PCR analysis; format: functional, cell-based
[18] = target: T1, Transcription factor JunD (Homo sapiens) (UniProt P17535); assay: Binding affinity of JunD in human BT-549 cells assessed RPS6KA2 expression at 1 uM for 24 hrs by ChIP analysis; format: cell-based
T1 sequence (whole entry): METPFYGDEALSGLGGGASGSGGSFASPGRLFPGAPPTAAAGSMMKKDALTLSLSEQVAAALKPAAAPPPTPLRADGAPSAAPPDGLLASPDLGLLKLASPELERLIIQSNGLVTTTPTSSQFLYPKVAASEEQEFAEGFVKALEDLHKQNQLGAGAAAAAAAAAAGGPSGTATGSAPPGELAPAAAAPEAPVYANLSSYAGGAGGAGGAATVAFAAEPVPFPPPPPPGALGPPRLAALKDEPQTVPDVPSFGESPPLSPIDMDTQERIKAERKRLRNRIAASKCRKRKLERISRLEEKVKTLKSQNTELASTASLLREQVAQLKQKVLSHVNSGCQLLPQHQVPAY

BT-549 [19] = assay: Antiproliferative activity in human JUND-knockdown BT-549 cells assessed as cell viability at 1 uM by CellTiter-Glo luminescent cell viability assay; format: functional, cell-based; method in brief: as §2
MDA-MB-231 [20] = assay: Antiproliferative activity in human MDA-MB-231 cells assessed as inhibited cell growth in the presence of osimertinib at 1 uM for 48 hrs by CCK-8 assay; format: functional, cell-based
Method in brief: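 Cells seeded 3000/well, adhered overnight, treated with JQ1 (1 μM) with or without osimertinib (1 μM) for 48 h; growth by CCK-8 kit, normalized to DMSO-treated control; triplicates, mean ± SD, one-way ANOVA.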

MDA-MB-231 [21] = assay: Antiproliferative activity in human JUND-overexpressing MDA-MB-231 cells assessed as tumor sphere formation at 1 uM by Tumor sphere assay; format: functional, cell-based
MDA-MB-231 [22] = assay: Antiproliferative activity in human RPS6KA2-knockdown MDA-MB-231 cells assessed as inhibited cell growth at 1 uM for 48 hrs by CCK-8 assay; format: functional, cell-based
BT-549 [23] = assay: Effect on induction of RPS6KA2 transcription in human BT-549 cells assessed as JunD protein expression at 1 uM for 24 hrs by Western blot analysis; format: functional, cell-based

Question: Which Activity (BT-549 [1]) does the source give for `Cc1sc2c(c1C)C(c1ccc(Cl)cc1)=N[C@@H](CC(=O)OC(C)(C)C)c1nnc(C)n1-2` here?
Answer: Active

Question: And the Activity (MDA-MB-231 [2])?
Answer: 16.3%

Question: And the Activity (BT-549 [3])?
Answer: Active

Question: And the Activity (BT-549 [4])?
Answer: Active

Question: What about the Activity (HEK-293T) of the same compound?
Answer: Active

Question: What about the Activity (BT-549 [5]) of the same compound?
Answer: Active

Question: And the Activity (MDA-MB-231 [6])?
Answer: Active

Question: What about the Activity (MDA-MB-231 [7]) of the same compound?
Answer: Active

Question: What about the Activity (MDA-MB-231 [8]) of the same compound?
Answer: Active

Question: And the Activity (BT-549 [9])?
Answer: Active

Question: What about the Activity (MDA-MB-231 [10]) of the same compound?
Answer: 1.67%

Question: What about the inhibition (MDA-MB-231 [11]) of the same compound?
Answer: Active

Question: And the Activity (MDA-MB-231 [12])?
Answer: 2.9%

Question: What about the Activity (BT-549 [13]) of the same compound?
Answer: Active

Question: What about the Activity (BT-549 [14]) of the same compound?
Answer: Active

Question: And the Activity (BT-549 [15])?
Answer: Active

Question: And the Activity (MDA-MB-231 [16])?
Answer: Active

Question: What about the Activity (BT-549 [17]) of the same compound?
Answer: Active

Question: What about the Activity [18] of the same compound?
Answer: Active

Question: What about the Activity (BT-549 [19]) of the same compound?
Answer: Active

Question: What about the Activity (MDA-MB-231 [20]) of the same compound?
Answer: Active

Question: And the Activity (MDA-MB-231 [21])?
Answer: Active

Question: What about the Activity (MDA-MB-231 [22]) of the same compound?
Answer: Active

Question: What about the Activity (BT-549 [23]) of the same compound?
Answer: Active
